Measurements from ChEMBL document CHEMBL1126285, “Novel benzothiophene-, benzofuran-, and naphthalenecarboxamidotetrazoles as potential antiallergy agents” (J Med Chem, 1992).
pIC50: −log10 of the molar value.

Columns and labels:
[1] = Compound was evaluated for the inhibition of serum-opsonized zymosan stimulated superoxide (O2-) release from human neutrophil; type: functional
Method in brief: (§1)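 Neutrophil preparations (~98% purity) were isolated by Ficoll-Hypaque gradient centrifugation of anticoagulant-treated venous blood and stimulated with serum-opsonized zymosan. Respiratory burst was read as superoxide-mediated reduction of cytochrome C.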

Homo sapiens [2] = species on record: Homo sapiens; assay: Evaluated for the inhibition of superoxide (O2 -) anion release from human neutrophils; type: functional; method in brief: as §1
[3] = Concentration inhibiting anti-IgE stimulated release of leukotriene C4/D4 (LTC4/D4) from human chopped lung by 50% of control value; type: functional, tissue-based
Method in brief: (§2)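 Human lung tissue (~400 mg portions) was incubated 10 min in Tyrode's buffer at 37 °C, dosed with drug or vehicle, and challenged 10 min later with anti-IgE (final 3:1000) for 30 min. Supernatant leukotrienes or thromboxane were measured by RIA kits, giving the concentration for 50% inhibition of control release.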

[4] = Compound was evaluated for the inhibition of anti-IgE stimulated histamine release from human basophil; type: functional
Method in brief: (§3)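 Whole blood from well-characterized allergic donors; after red-cell sedimentation, leukocytes were washed and resuspended in buffer, preincubated with compound, then challenged with anti-IgE. Histamine was read by automated fluorometric assay, with inhibition taken against anti-IgE-challenged nondrug controls. IC50 runs used 3-fold steps over 1-100 μM.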

[5] = Concentration inhibiting anti-IgE stimulated release of histamine from human chopped lung by 50% of control value; type: functional, tissue-based
Method in brief: (§4)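 Human lung tissue was washed, and ~400 mg portions were placed in 37 °C buffer. After 10 min in Tyrode's buffer, drug or vehicle was added; 10 min later, tissue was challenged with anti-IgE (final dilution 3:1000) for 30 min. Supernatant histamine was assayed, giving the concentration for 50% inhibition versus control.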

[6] = Compound was evaluated for the inhibition of serum-opsonized zymosan stimulated superoxide (O2-) release from human eosinophil; type: functional
Method in brief: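 Eosinophils were enriched above 95% purity by discontinuous Percoll gradient centrifugation after Ficoll-Hypaque separation of venous blood leukocytes. Cells were stimulated with serum-opsonized zymosan, and superoxide was measured as cytochrome C reduction.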

Homo sapiens [7] = species on record: Homo sapiens; assay: Evaluated for the inhibition of human basophil histamine release stimulated by anti-Immunoglobulin E (IgE) at a concentration of 10 uM; type: functional; method in brief: as §3
Homo sapiens [8] = species on record: Homo sapiens; assay: Compound was evaluated for the inhibition of serum-opsonized zymosan stimulated TXB2 release from human neutrophil; type: functional
Method in brief: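 Human polymorphonuclear leukocytes (~98% neutrophils) came from anticoagulant-treated venous blood via Ficoll-Hypaque centrifugation. They were stimulated with serum-opsonized zymosan, and TxB2 release was measured by radioimmunoassay.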

Homo sapiens [9] = species on record: Homo sapiens; assay: Inhibition of anti-IgE stimulated release of Thromboxane B2 (TXB2) from human chopped lung by 50% of control value; type: functional; method in brief: as §2
Homo sapiens [10] = species on record: Homo sapiens; assay: Evaluated for the inhibition of human basophil histamine release stimulated by anti-Immunoglobulin E (IgE) at a concentration of 33 uM; type: functional; method in brief: as §3
[11] = molecular target: T1, Eosinophil peroxidase (Homo sapiens) (UniProt P11678); assay: Compound was evaluated for the inhibition of serum-opsonized zymosan stimulated eosinophil peroxidase release from human eosinophil; Inactive; type: functional; conditions: concentration not given here
T1 sequence (whole entry): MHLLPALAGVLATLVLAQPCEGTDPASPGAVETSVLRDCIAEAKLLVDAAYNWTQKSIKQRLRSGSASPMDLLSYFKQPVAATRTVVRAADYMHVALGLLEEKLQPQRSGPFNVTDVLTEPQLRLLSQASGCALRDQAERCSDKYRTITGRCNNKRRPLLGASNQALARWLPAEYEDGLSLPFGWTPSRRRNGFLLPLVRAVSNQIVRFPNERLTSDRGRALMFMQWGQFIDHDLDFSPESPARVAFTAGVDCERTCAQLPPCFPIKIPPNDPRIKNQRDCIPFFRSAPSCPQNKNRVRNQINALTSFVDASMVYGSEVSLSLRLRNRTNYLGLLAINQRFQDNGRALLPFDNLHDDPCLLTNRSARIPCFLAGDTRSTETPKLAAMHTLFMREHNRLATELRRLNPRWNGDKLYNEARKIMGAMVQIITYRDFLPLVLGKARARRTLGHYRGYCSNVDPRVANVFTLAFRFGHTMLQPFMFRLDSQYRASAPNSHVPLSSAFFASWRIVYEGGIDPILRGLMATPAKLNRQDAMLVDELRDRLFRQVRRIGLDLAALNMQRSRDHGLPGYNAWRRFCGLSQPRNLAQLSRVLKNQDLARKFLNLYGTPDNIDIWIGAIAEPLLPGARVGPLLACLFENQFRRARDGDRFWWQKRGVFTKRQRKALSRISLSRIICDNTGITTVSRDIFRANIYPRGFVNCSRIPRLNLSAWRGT

Homo sapiens [12] = species on record: Homo sapiens; assay: Compound was evaluated for the inhibition of anti-IgE stimulated TXB2 release from human basophil; type: functional
Homo sapiens [13] = species on record: Homo sapiens; assay: Evaluated for the inhibition of human basophil histamine release stimulated by anti-Immunoglobulin E (IgE) at a concentration of 10 uM; inactive; type: functional; method in brief: as §3
Homo sapiens [14] = species on record: Homo sapiens; assay: Inhibition of anti-IgE stimulated release of leukotriene C4/D4 (LTC4/D4) from human chopped lung by 50% of control value; type: functional; method in brief: as §2
Homo sapiens [15] = species on record: Homo sapiens; assay: Inhibition of anti-IgE stimulated release of histamine from human chopped lung by 50% of control value; type: functional; method in brief: as §4
[16] = Compound was evaluated for the inhibition of superoxide (O2 -) anion release from human neutrophils at 100 uM; inactive; type: functional; method in brief: as §1
[17] = Compound was evaluated for the inhibition of human basophil histamine release stimulated by anti-Immunoglobulin E (IgE) at a concentration of 33 uM; inactive; type: functional; method in brief: as §3

pIC50 (Homo sapiens [2]) | SMILES | inhibition at 10 µM (Homo sapiens [7]) | inhibition at 33 µM (Homo sapiens [10]) | inhibition at 10 µM (Homo sapiens [13]) | other results
4.84 | COc1ccc2sc(C(=O)Nc3nnn[nH]3)c(OC(C)C)c2c1 | 94.7% | 97.3% | – | pIC50 [1]: 4.84; pIC50 [3]: 6.52; pIC50 [4]: 5.96; pIC50 [5]: 5.64; pIC50 [6]: 5.26; pIC50 (Homo sapiens [8]): 5.35; pIC50 (Homo sapiens [9]): 6.52; inhibition [11]: < 20%; pIC50 (Homo sapiens [12]): 6.70
< 4.00 | CC(C)Oc1c(C(=O)Nc2nn[nH]n2)sc2ccc(Oc3ccccc3)cc12 | – | 55% | < 25% | –
4.40 | COc1cc2sc(C(=O)Nc3nn[nH]n3)c(OCc3ccccc3)c2cc1OC | 90.3% | 90.7% | – | pIC50 (Homo sapiens [14]): 5.89; pIC50 (Homo sapiens [9]): > 6.13; pIC50 (Homo sapiens [15]): 5.60
< 4.00 | CCOc1c(C(=O)Nc2nn[nH]n2)sc2ccc(OC)cc12 | 92.5% | 98% | – | –
< 4.00 | CC(C)Oc1c(C(=O)Nc2nn[nH]n2)sc2ccc(OCc3ccccc3)cc12 | – | 41.6% | < 25% | –
4.43 | COc1ccc2c(OC(C)C)c(C(=O)Nc3nn[nH]n3)sc2c1 | 92% | 88.6% | – | pIC50 (Homo sapiens [14]): 6.40; pIC50 (Homo sapiens [9]): 6.52; pIC50 (Homo sapiens [15]): 6.05
< 4.00 | CC(C)Oc1c(C(=O)Nc2nn[nH]n2)sc2ccccc12 | 27.5% | 65.8% | – | –
< 4.00 | COc1ccc2oc(C(=O)Nc3nn[nH]n3)c(OC(C)C)c2c1 | – | 43.3% | < 25% | –
< 4.00 | COc1ccc2sc(C(=O)Nc3nn[nH]n3)c(OC(C)(C)C)c2c1 | 62% | 100% | – | –
– | CC(C)Oc1c(C(=O)Nc2nn[nH]n2)sc2ccc([N+](=O)[O-])cc12 | – | 53% | < 25% | inhibition at 100 µM [16]: < 5%
< 4.00 | COc1ccc2sc(C(=O)Nc3nn[nH]n3)c(OC)c2c1 | 59.8% | 97.3% | – | –
< 4.00 | COc1ccc2ccc(C(=O)Nc3nn[nH]n3)c(OC(C)C)c2c1 | 51% | 90.5% | – | –
4.37 | COc1ccc2c(OC(C)C)c(C(=O)Nc3nn[nH]n3)oc2c1 | 77% | 99.5% | – | –
< 4.00 | COc1ccc2c(OC(C)C)c(C(=O)Nc3nn[nH]n3)sc2c1Cl | – | – | < 25% | inhibition at 33 µM [17]: < 25%
< 4.00 | COc1cccc2c(OC(C)C)c(C(=O)Nc3nn[nH]n3)sc12 | – | < 25% | < 25% | –
5.00 | COc1ccc2sc(C(=O)Nc3nn[nH]n3)c(Oc3ccccc3)c2c1 | 96.3% | 91.3% | – | pIC50 (Homo sapiens [14]): 5.96; pIC50 (Homo sapiens [9]): 5.31; pIC50 (Homo sapiens [15]): 5.46
< 4.00 | CC(C)Oc1c(C(=O)Nc2nn[nH]n2)sc2ccc(Cl)cc12 | 73% | 92% | – | –
4.32 | CC(C)Oc1c(C(=O)Nc2nn[nH]n2)sc2ccc(O)cc12 | – | 86% | < 25% | –
< 4.00 | COc1ccc2c(c1)c(OC(C)C)c(C(=O)Nc1nn[nH]n1)n2-c1ccccc1 | 46% | 82% | – | pIC50 (Homo sapiens [14]): 4.92; pIC50 (Homo sapiens [9]): 4.92; pIC50 (Homo sapiens [15]): 4.96
4.63 | COc1ccc2sc(C(=O)Nc3nn[nH]n3)c(OCc3ccccc3)c2c1 | 80.8% | 84.5% | – | –
5.24 | COc1cc2sc(C(=O)Nc3nn[nH]n3)c(Oc3ccccc3)c2cc1OC | 96% | 93.6% | – | pIC50 (Homo sapiens [14]): 5.01; pIC50 (Homo sapiens [9]): > 6.12; pIC50 (Homo sapiens [15]): 5.31
– | CCCc1c2oc(C(=O)O)cc(=O)c2cc2c(=O)cc(C(=O)O)n(CC)c12 [NEDOCROMIL] | – | – | < 25% | inhibition at 33 µM [17]: < 25%
– | COc1ccc2c(OC(C)C)c(C(=O)Nc3nn[nH]n3)ccc2c1 | 31.3% | 72.7% | – | –
– | Cc1ccc2sc(C(=O)Nc3nn[nH]n3)c(OC(C)C)c2c1 | – | – | < 25% | inhibition at 100 µM [16]: < 5%; inhibition at 33 µM [17]: < 25%
4.75 | COc1cc2sc(C(=O)Nc3nn[nH]n3)c(OC(C)C)c2cc1OC | 80% | 81.7% | – | pIC50 (Homo sapiens [14]): 6.52; pIC50 (Homo sapiens [9]): > 6.12; pIC50 (Homo sapiens [15]): 5.35
